Measured values published in ChEMBL document CHEMBL4138126, “Synthesis, antiproliferative, anti-tubulin activity, and docking study of new 1,2,4-triazoles as potential combretastatin analogues” (Eur J Med Chem, 2017).

Tests used:
SW-620 = assay: Growth inhibition of human SW620 cells assessed as cell growth at 10 uM after 48 hrs by sulforhodamine B assay; assay type: functional; conditions: SW-620, 48 h, read-out: Activity
Method in brief: (§1)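 NCI 60-cell-line panel from nine tumour types (leukaemia, lung, colon, CNS, melanoma, ovarian, renal, prostate, breast). Each compound was added at one single concentration, and cultures were incubated for 48 h. Results are reported as percent growth inhibition.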

OVCAR-8 = assay: Growth inhibition of human OVCAR8 cells assessed as cell growth at 10 uM after 48 hrs by sulforhodamine B assay; assay type: functional; conditions: OVCAR-8, 48 h, read-out: Activity
Method in brief: (§2)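 NCI 60-cell-line panel screen (nine cancer types). Compounds added at single concentration 10^-5 M, cultures incubated 48 h; growth inhibition percentages reported.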

HOP-62 = assay: Growth inhibition of human HOP62 cells assessed as cell growth at 10 uM after 48 hrs by sulforhodamine B assay; assay type: functional; conditions: HOP-62, 48 h, read-out: Activity; method in brief: as §2
DU-145 = assay: Growth inhibition of human DU145 cells assessed as cell growth at 10 uM after 48 hrs by sulforhodamine B assay; assay type: functional; conditions: DU-145, 48 h, read-out: Activity; method in brief: as §2
MOLT-4 = assay: Growth inhibition of human MOLT4 cells assessed as cell growth at 10 uM after 48 hrs by sulforhodamine B assay; assay type: functional; conditions: MOLT-4, 48 h, read-out: Activity; method in brief: as §2
OVCAR-4 = assay: Growth inhibition of human OVCAR4 cells assessed as cell growth at 10 uM after 48 hrs by sulforhodamine B assay; assay type: functional; conditions: OVCAR-4, 48 h, read-out: Activity; method in brief: as §2
MDA-MB-435 = assay: Growth inhibition of human MDA-MB-435 cells assessed as cell growth at 10 uM after 48 hrs by sulforhodamine B assay; assay type: functional; conditions: MDA-MB-435, 48 h, read-out: Activity; method in brief: as §2
IGROV-1 = assay: Growth inhibition of human IGROV1 cells assessed as cell growth at 10 uM after 48 hrs by sulforhodamine B assay; assay type: functional; conditions: IGROV-1, 48 h, read-out: Activity; method in brief: as §2
M14 = assay: Growth inhibition of human M14 cells assessed as cell growth at 10 uM after 48 hrs by sulforhodamine B assay; assay type: functional; conditions: M14, 48 h, read-out: Activity; method in brief: as §2
MDA-MB-231 = assay: Growth inhibition of human MDA-MB-231 cells assessed as cell growth at 10 uM after 48 hrs by sulforhodamine B assay; assay type: functional; conditions: MDA-MB-231, 48 h, read-out: Activity; method in brief: as §2
NCI-H226 = assay: Growth inhibition of human NCI-H226 cells assessed as cell growth at 10 uM after 48 hrs by sulforhodamine B assay; assay type: functional; conditions: NCI-H226, 48 h, read-out: Activity; method in brief: as §2
NCI-H23 = assay: Growth inhibition of human NCI-H23 cells assessed as cell growth at 10 uM after 48 hrs by sulforhodamine B assay; assay type: functional; conditions: NCI-H23, 48 h, read-out: Activity; method in brief: as §2
CCRF-CEM = assay: Growth inhibition of human CCRF-CEM cells assessed as cell growth at 10 uM after 48 hrs by sulforhodamine B assay; assay type: functional; conditions: read-out: Activity; method in brief: as §2
HT-29 = assay: Growth inhibition of human HT-29 cells assessed as cell growth at 10 uM after 48 hrs by sulforhodamine B assay; assay type: functional; conditions: HT-29, 48 h, read-out: Activity; method in brief: as §2
RPMI-8226 = assay: Growth inhibition of human RPMI8226 cells assessed as cell growth at 10 uM after 48 hrs by sulforhodamine B assay; assay type: functional; conditions: RPMI-8226, 48 h, read-out: Activity; method in brief: as §2
HL-60(TB) = assay: Growth inhibition of human HL-60(TB) cells assessed as cell growth at 10 uM after 48 hrs by sulforhodamine B assay; assay type: functional; conditions: HL-60, 48 h, read-out: Activity
Method in brief: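 Screened by the NCI in its 60-cell-line panel covering nine cancer types, including leukemia. Compounds were added at a single concentration, and the cultures were incubated for 48 h. Results are reported as percent growth inhibition.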

HCT-116 = assay: Growth inhibition of human HCT116 cells assessed as cell growth at 10 uM after 48 hrs by sulforhodamine B assay; assay type: functional; conditions: HCT-116, 48 h, read-out: Activity; method in brief: as §2
HL-60 = assay: Cytotoxicity in human HL60 cells assessed as reduction in cell viability incubated for 48 hrs by MTT assay; assay type: functional, cell-based; conditions: HL-60, 48 h
Method in brief: (§3)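 HepG2 and HL60 (ATCC) grown in DMEM with 10% FBS, 2 mM L-glutamine, penicillin/streptomycin, amphotericin B at 37 °C, 5% CO2. Samples dissolved in DMSO, diluted thousandfold in assay. Cells seeded in serum-free medium, treated with serial concentrations 48 h; MTT 4 h, formazan dissolved in acidified isopropanol, A570. Triplicates averaged; viability relative to untreated/vehicle control.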

NCI-H522 = assay: Growth inhibition of human NCI-H522 cells assessed as cell growth at 10 uM after 48 hrs by sulforhodamine B assay; assay type: functional; conditions: NCI-H522, 48 h, read-out: Activity; method in brief: as §2
HepG2 = assay: Cytotoxicity in human HepG2 cells assessed as reduction in cell viability incubated for 48 hrs by MTT assay; assay type: functional, cell-based; conditions: HepG2, 48 h; method in brief: as §3
LOX IMVI = assay: Growth inhibition of human LOXIMVI cells assessed as cell growth at 10 uM after 48 hrs by sulforhodamine B assay; assay type: functional; conditions: read-out: Activity; method in brief: as §2
SF-268 = assay: Growth inhibition of human SF268 cells assessed as cell growth at 10 uM after 48 hrs by sulforhodamine B assay; assay type: functional; conditions: SF-268, 48 h, read-out: Activity; method in brief: as §2
RXF 393 = assay: Growth inhibition of human RXF393 cells assessed as cell growth at 10 uM after 48 hrs by sulforhodamine B assay; assay type: functional; conditions: RXF 393, 48 h, read-out: Activity; method in brief: as §2
SR = assay: Growth inhibition of human SR cells assessed as cell growth at 10 uM after 48 hrs by sulforhodamine B assay; assay type: functional; conditions: read-out: Activity; method in brief: as §1
ACHN = assay: Growth inhibition of human ACHN cells assessed as cell growth at 10 uM after 48 hrs by sulforhodamine B assay; assay type: functional; conditions: read-out: Activity; method in brief: as §2
HOP-92 = assay: Growth inhibition of human HOP92 cells assessed as cell growth at 10 uM after 48 hrs by sulforhodamine B assay; assay type: functional; conditions: HOP-92, 48 h, read-out: Activity; method in brief: as §2
MDA-MB-468 = assay: Growth inhibition of human MDA-MB-468 cells assessed as cell growth at 10 uM after 48 hrs by sulforhodamine B assay; assay type: functional; conditions: MDA-MB-468, 48 h, read-out: Activity; method in brief: as §2
COLO 205 = assay: Growth inhibition of human COLO205 cells assessed as cell growth at 10 uM after 48 hrs by sulforhodamine B assay; assay type: functional; conditions: COLO 205, 48 h, read-out: Activity; method in brief: as §2
BT-549 = assay: Growth inhibition of human BT549 cells assessed as cell growth at 10 uM after 48 hrs by sulforhodamine B assay; assay type: functional; conditions: BT-549, 48 h, read-out: Activity; method in brief: as §2
Hs-578T = assay: Growth inhibition of human Hs 578T cells assessed as cell growth at 10 uM after 48 hrs by sulforhodamine B assay; assay type: functional; conditions: read-out: Activity; method in brief: as §2
MCF7 = assay: Growth inhibition of human MCF7 cells assessed as cell growth at 10 uM after 48 hrs by sulforhodamine B assay; assay type: functional; conditions: MCF7, 48 h, read-out: Activity; method in brief: as §2

Row | Compound | growth at 10 µM (SW-620) | growth at 10 µM (OVCAR-8) | growth at 10 µM (HOP-62) | growth at 10 µM (DU-145) | growth at 10 µM (MOLT-4) | growth at 10 µM (OVCAR-4) | growth at 10 µM (MDA-MB-435) | growth at 10 µM (IGROV-1) | growth at 10 µM (M14) | growth at 10 µM (MDA-MB-231) | growth at 10 µM (NCI-H226) | growth at 10 µM (NCI-H23) | growth at 10 µM (CCRF-CEM) | growth at 10 µM (HT-29) | growth at 10 µM (RPMI-8226) | growth at 10 µM (HL-60(TB)) | growth at 10 µM (HCT-116) | growth at 10 µM (NCI-H522) | growth at 10 µM (LOX IMVI) | growth at 10 µM (SF-268) | other results
1 | CCOc1ccc(-n2nc(C(=O)NCc3cc(F)cc(F)c3)nc2-c2cc(OC)c(OC)c(OC)c2)cc1 | 91.4% | 75% | 75.2% | 86.9% | 45.1% | 65.8% | 67% | 62.5% | 65.2% | 43.1% | 65.2% | 81.8% | 85.6% | 61.7% | 47% | 61.4% | 49.7% | 50.9% | 66.6% | 65.5% | IC50 (HL-60): 950 nM; IC50 (HepG2): 1410 nM; growth at 10 µM (RXF 393): 68.6%; growth at 10 µM (SR): 64%; growth at 10 µM (ACHN): 54.4%; growth at 10 µM (HOP-92): 61.1%; growth at 10 µM (MDA-MB-468): 73.6%; growth at 10 µM (COLO 205): 65%; growth at 10 µM (BT-549): 68.7%; growth at 10 µM (Hs-578T): 75.7%; growth at 10 µM (MCF7): 44.3%
2 | CCOc1ccc(-n2nc(C(=O)Nc3ccccc3OC)nc2-c2cc(OC)c(OC)c(OC)c2)cc1 | 100% | 90.3% | 86.5% | 95.6% | 76.5% | 72.9% | 86.9% | 99.3% | 92.8% | 44.5% | 82.3% | 97.8% | 94% | 74% | 68.2% | 73.2% | 72.7% | 69.2% | 92.2% | 89.2% | growth at 10 µM (RXF 393): 88.4%; growth at 10 µM (SR): 65.7%; growth at 10 µM (ACHN): 79.3%; growth at 10 µM (HOP-92): 86.8%; growth at 10 µM (MDA-MB-468): 92.3%; growth at 10 µM (COLO 205): 78.7%; growth at 10 µM (BT-549): 77.6%; growth at 10 µM (Hs-578T): 81.5%; growth at 10 µM (MCF7): 77.4%
3 | COc1cccc(-n2nc(C(=O)Nc3ccccc3)nc2-c2cc(OC)c(OC)c(OC)c2)c1 | 100% | 101% | 83.8% | 104% | 105% | 81.8% | 90.4% | 93.1% | 102% | 104% | 96.9% | 111% | 105% | 79.9% | 108% | 121% | 91.3% | 65.5% | 102% | 88.6% | IC50 (HL-60): > 100000 nM; IC50 (HepG2): 6530 nM; growth at 10 µM (RXF 393): 97.9%; growth at 10 µM (SR): 93.9%; growth at 10 µM (ACHN): 93.8%; growth at 10 µM (HOP-92): 97.9%; growth at 10 µM (MDA-MB-468): 84.5%; growth at 10 µM (COLO 205): 104%; growth at 10 µM (BT-549): 87.4%; growth at 10 µM (Hs-578T): 99.7%; growth at 10 µM (MCF7): 91.6%
